Screens from PubChem.
ERAP1 HTS inh – human ERAP1 aminopeptidase inhibitors, primary screen, biochemical, single point, plate reader; 340,000 tested, 0.15% active; recombinant ERAP1, Leu-AMC fluorescence, 60 min; AID 652197, 2013; inhibition, % at 10.7 µM;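 active means mean replicate inhibition of at least 30%, or all replicates individually reaching that 30% level; inactive means mean below 30% and not every replicate reaching it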;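 further: 0% = neutral control wells and 100% = L-leucinethiol positive control wells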
Target sequence (Q9NZ08 whole entry, looked up): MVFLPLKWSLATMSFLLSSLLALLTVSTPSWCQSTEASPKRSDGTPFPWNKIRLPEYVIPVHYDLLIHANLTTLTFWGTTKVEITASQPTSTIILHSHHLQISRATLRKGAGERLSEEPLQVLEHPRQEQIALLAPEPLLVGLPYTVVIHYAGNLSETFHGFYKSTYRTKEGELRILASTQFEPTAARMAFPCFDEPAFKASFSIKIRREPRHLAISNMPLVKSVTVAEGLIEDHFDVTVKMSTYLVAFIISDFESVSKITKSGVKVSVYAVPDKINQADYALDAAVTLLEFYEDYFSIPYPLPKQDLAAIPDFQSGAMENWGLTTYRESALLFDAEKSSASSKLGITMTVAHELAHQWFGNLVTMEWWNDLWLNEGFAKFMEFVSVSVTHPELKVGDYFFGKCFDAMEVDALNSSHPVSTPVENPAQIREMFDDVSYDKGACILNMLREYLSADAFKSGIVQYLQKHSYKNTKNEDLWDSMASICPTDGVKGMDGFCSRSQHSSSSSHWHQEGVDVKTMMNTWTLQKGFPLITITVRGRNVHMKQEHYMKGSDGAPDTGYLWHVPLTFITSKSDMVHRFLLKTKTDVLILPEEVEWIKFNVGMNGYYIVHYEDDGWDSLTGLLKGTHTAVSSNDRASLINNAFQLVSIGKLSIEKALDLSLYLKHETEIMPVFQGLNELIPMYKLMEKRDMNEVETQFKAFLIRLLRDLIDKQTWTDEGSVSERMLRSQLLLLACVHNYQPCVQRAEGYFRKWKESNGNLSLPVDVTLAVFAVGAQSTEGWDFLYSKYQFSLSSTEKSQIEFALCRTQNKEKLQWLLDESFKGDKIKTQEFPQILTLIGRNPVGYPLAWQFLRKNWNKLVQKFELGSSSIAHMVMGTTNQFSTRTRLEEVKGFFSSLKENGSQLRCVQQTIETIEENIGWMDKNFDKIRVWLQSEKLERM
SIRT5 block – SIRT5 desuccinylase inhibitors, primary screen, biochemical, fluorescence imaging, single point, set 5; inhibition, % at 15 µM; AID 652115, 2013; Purified SirT5, succinyl-peptide AMC, trypsin-coupled fluorescence; 330,000 tested, 1.1% active; in the data active means inhibition above about 15%
CAL PDZ FP-1 – untagged CAL PDZ binding inhibitors, primary screen, biochemical, fluorescence polarization, HTS | 300,000 tested, 0.92% active | inhibition, % at 24.9 µM | purified CAL PDZ, TMR-peptide fluorescence polarization, 1 h | Golgi-associated PDZ and coiled-coil motif-containing protein (Homo sapiens), Q9HD26;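 active means mean inhibition of at least 30% with at least half of replicates also reaching 30%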;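 further: 0% = DMSO neutral control and 100% = excess unlabeled competitor peptide PRC23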
S100A4 MyoIIA – inhibitors of S100A4-myosin IIA peptide binding, primary screen, biochemical, fluorescence polarization, TAMRA-MyoIIA peptide | Protein S100-A4 (Homo sapiens), P26447 | inhibition, % at 10.7 µM | 360,000 tested, 0.14% active | AID 652163, 2013;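 active means mean inhibition of at least 70% across replicates, with every replicate also reaching that level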
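Material: S100A4 monomer protein | Medium: HEPES pH 7.2 with CaCl2, KCl, NaCl, DTT, Triton | Reagent: Labelled myosin peptide probe, 5 nM | Doses: One dose per compound | Times: 5 min incubation before reading | Benchmarks: Neutral control DMSO, positive control TFP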
CAL PDZ FP-2 – CAL PDZ peptide-binding inhibitors, primary screen, biochemical, fluorescence polarization, Cer-tagged CAL PDZ, HTS. Golgi-associated PDZ and coiled-coil motif-containing protein (Homo sapiens), Q9HD26. inhibition, % at 20 µM. purified CAL PDZ, TMR-peptide fluorescence polarization, 1 h. AID 504414, 2011. 330,000 tested, 0.02% active;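 active means highest replicate inhibition of at least 40%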;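 further: plate controls were DMSO neutral control wells for no effect and unlabeled competitor peptide control wells for full effect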
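Test system: purified CerCALP PDZ construct; Compound dosing: one concentration, 20 µM compound; Also added: TMR-labelled reporter peptide T*-PRC34 bound in PDZ groove; Read-out: inhibition from polarization loss; Controls: unlabelled peptide and DMSO controls; Signal: FP readout, S and P plane fluorescence; Incubation: 1 h at RT.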
DENV2 CPE rescue – inhibitors of DENV2 cytopathic effect, primary screen, cell-based, plate reader, single concentration; DENV2-infected cells, cytopathic effect rescue; CPE inhibition, % at 9.99 µM; 350,000 tested, 1.7% active; AID 651640, 2012; in the data active means CPE inhibition above about 20%, passing the limit was not always enough; tested in BHK-21 cells;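 further: 0% = median of neutral control wells and 100% = median of positive control wells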
Numbers without * were called inactive; x = not tested or not shown; ! = a repeat was not active. Rows were chosen to be rich in hits. Some 2.9% of all compounds tested hit in one or more screens of this group.

SMILES | ERAP1 HTS inh | SIRT5 block | CAL PDZ FP-1 | S100A4 MyoIIA | CAL PDZ FP-2 | DENV2 CPE rescue
O=C(NCCc1ccncc1)[C@H]1[C@H](CO)[C@H]2Cn3c(ccc(-c4cccc(F)c4)c3=O)[C@@H]1N2 | 0 | -40 | x | -4 | x | -10
COc1ccccc1-c1ccc2c(c1)[C@H]1[C@H](CCN1S(=O)(=O)c1ccccc1OC)[C@@H](CO)N2 | x | x | x | x | x | -23
O=C(NCCc1ccccc1)C1c2ccccc2C(=O)N1Cc1cccs1 (centres undefined) | x | 34* | -4 | -2 | 0 | 9
O=C(Nc1ccncc1)Nc1cc(Cl)ccc1Cl | 2 | -2 | -2 | -2 | -6 | -3
COc1ccc(NC(=O)N(C)C[C@@H]2OCCCC[C@@H](C)Oc3ccc(NC(=O)Nc4ccccc4)cc3C(=O)N([C@H](C)CO)C[C@@H]2C)cc1 | -2 | 4 | x | -2 | x | 39*
CCCNC(=O)N1CC2(CN(C(=O)Cc3cccnc3)C2)c2c([nH]c3cc(OC)ccc23)[C@@H]1CO | -1 | -2 | x | 0 | x | 12
C[C@@H]1CN([C@H](C)CO)C(=O)c2cccc(NC(=O)C3CC3)c2O[C@H]1CN(C)S(=O)(=O)c1cccs1 | 1 | -1 | x | -2 | x | 34*
COc1ccc(-c2oc(=O)c3cc(OC)c(OC)cc3c2/C=C/c2cccc([N+](=O)[O-])c2)cc1 | 3 | x | 8 | 7 | 0 | 34*
CN1[C@H](C(=O)NC2Cc3ccccc3C2)[C@@H](CO)[C@@H]2Cn3c(ccc(-c4ccccc4)c3=O)[C@@H]21 | 0 | 3 | x | -4 | x | -4
C[C@H](CO)N1C[C@H](C)[C@@H](CN(C)C(=O)CCCN(C)C)OCCCC[C@H](C)Oc2ccc(N(C)C)cc2C1=O | -4 | -5 | x | -18 | x | -11
Cc1cc(C)c(S(=O)(=O)NCc2ccc3c(c2)OCO3)c(C)c1 | 10 | -6 | 69* | -3 | x | -2
Cc1ccc(-c2n[nH]c(=O)c3ccccc23)cc1S(=O)(=O)NCCN1CCOCC1 | x | x | 42* | x | x | x
O=C(NC1CCCc2c1cnn2-c1ccccc1F)c1ccccn1 (centres undefined) | 1 | -1 | 0 | -4 | -1 | -1
O=C(c1ccccc1)N1C[C@@H]2[C@H](c3ccccc31)[C@@H](CO)N2C(=O)c1ccccn1 | 1 | 0 | x | 6 | x | -6
C[C@@H]1CCCCO[C@H](CN(C)Cc2ccc(C(F)(F)F)cc2)[C@H](C)CN([C@H](C)CO)C(=O)c2cc(NS(=O)(=O)c3cccs3)ccc2O1 | 1 | 16* | x | 21 | x | -1
CCN1CCN(Cc2ccc(NC(=O)c3cc(NC(=O)c4cnn(-c5ccccc5)c4N)cc(OC)c3)cc2C(F)(F)F)CC1 | x | x | -1 | -2 | -1 | 82*
CC1CCCN(C(=O)c2ccc(S(=O)(=O)Nc3ccccc3Cl)cc2)C1 (centres undefined) | 1 | -2 | -1 | -2 | -3 | 83*
C[C@@H]1CN([C@H](C)CO)C(=O)Cc2cc(NC(=O)CCCCCC(=O)Nc3ccccc3N)ccc2O[C@H]1CN(C)Cc1ccc2c(c1)OCO2 | 2 | x | x | 1 | x | -8
O=C(Nc1nccs1)[C@H]1[C@H](CO)[C@H]2Cn3c(cccc3=O)[C@@H]1N2C(=O)C1CC1 | -1 | 7 | x | 1 | x | 9
CCn1ccnc1CN(C)C(=O)CC1C(=O)NCCN1Cc1c(F)cccc1Cl (centres undefined) | 1 | 19* | x | -1 | -2 | -4
Cc1ccc(S(=O)(=O)N(C)C[C@H]2OCCCC[C@H](C)Oc3ccc(NS(=O)(=O)c4ccc(Cl)cc4)cc3C(=O)N([C@@H](C)CO)C[C@@H]2C)cc1 | -2 | 24* | x | -11 | x | -2
C[C@H](CO)N1C[C@H](C)[C@H](CN(C)S(=O)(=O)c2ccc(Cl)cc2)OCc2ccccc2-c2c(n(C)c3ccccc23)C1=O | 4 | 22*! | x | 1 | x | -13
O=C(COc1ccc(-c2nnco2)cc1)NCc1ccccc1Cl | 2 | 1 | -4 | 0 | -4 | 43*
C[C@@H]1CCCCO[C@H](CN(C)C(=O)Nc2ccc(F)cc2)[C@H](C)CN([C@H](C)CO)C(=O)c2cc(NS(=O)(=O)c3cccs3)ccc2O1 | -2 | 2 | x | 10 | x | 68*
CCCC(=O)Nc1ccc2c(c1)C(=O)N(C)[C@H]1CC[C@@H](CC(=O)NCCCN(C)C)O[C@H]1CO2 | 0 | -6 | x | -8 | x | -1
SMILES | ERAP1 HTS inh | SIRT5 block | CAL PDZ FP-1 | S100A4 MyoIIA | CAL PDZ FP-2 | DENV2 CPE rescue
COc1cccc(C(=O)N2[C@H](COCc3ccccc3)C=CS2(=O)=O)c1 | -1 | -1 | x | 1 | x | -4
COc1ccc([C@H]2CC(=O)C=C(c3ccc(OC)c(OC)c3)C2)cc1 | -3 | -6 | -1 | -2 | -1 | -1
C[C@@H]1CCCCO[C@@H](CN(C)C(=O)C2CCCCC2)[C@@H](C)CN([C@H](C)CO)C(=O)c2cc(NC(=O)CCCCCC(=O)Nc3ccccc3N)ccc2O1 | -7 | 6 | x | 103* | x | -1
N#Cc1cccnc1N1CCN(C(=O)c2ccccc2)CC1 | 3 | -7 | -3 | 7 | 2 | 52*
O=C(C[C@@H]1CC[C@H]2[C@@H](COC[C@@H](O)CN2Cc2ccc(C(F)(F)F)cc2)O1)NCCc1ccccc1 | -1 | -1 | x | 5 | x | 2
Cc1ccc(S(=O)(=O)NCCN(CCNS(=O)(=O)c2ccc(C)cc2)S(C)(=O)=O)cc1 | x | x | 52* | x | -1 | x
O=C(C1CCC(C(=O)N2CCc3ccccc32)CC1)N1CCc2ccccc21 (centres undefined) | x | x | -14 | x | -1 | x
CC(C)NC(=O)Nc1ccc2c(c1)C(=O)N([C@@H](C)CO)C[C@H](C)[C@H](CN(C)C(=O)CCC(F)(F)F)OCCCC[C@@H](C)O2 | 0 | 1 | x | 1 | x | 6
CC(C)C#Cc1ccc2c(c1)O[C@@H](CN(C)CC1CC1)[C@@H](C)CN([C@H](C)CO)S2(=O)=O | 0 | 5 | x | 0 | x | -14
COC(=O)Cn1c(C)c(C(C)=O)c(C(C)=O)c1C | 1 | -5 | 0 | -3 | 1 | x
CC[C@]12c3[nH]c4cc(-c5ccco5)ccc4c3CCN1C(=O)[C@@H](CC(=O)NC/C=C(\C)CCC=C(C)C)C[C@@H]2C(=O)N1CCN(C(=O)c2ccco2)CC1 | x | x | -4 | x | 0 | x
O=C(C[C@@H]1C=C[C@H](NC(=O)CN2CCOCC2)[C@H](CO)O1)NC1CCCCC1 | -1 | 18* | x | 0 | x | 0
Cc1noc(C)c1NC(=O)Nc1cccc2c1O[C@@H](CN(C)Cc1ccccc1)[C@@H](C)CN([C@H](C)CO)C2=O | 3 | 2 | x | 11 | x | 4
